According to ChEMBL document CHEMBL4808225, “Discovery and Characterization of Selective and Ligand-Efficient DYRK Inhibitors” (J Med Chem, 2021):
Values after ≈ are worked out from the molar mass of the structure shown.

Columns and labels:
[1] = Metabolic stability in human liver microsomes; type: ADME, Microsome; settings: read-out: Stabilty
[2] = Metabolic stability in rat liver microsomes; type: ADME, Microsome; settings: read-out: Stabilty
[3] = Thermodynamic solubility of the compound at pH 6.8; type: physicochemical; settings: buffer, read-out: Therm_solubility
Outline: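 Thermodynamic solubility measured at pH 6.8 in a single experiment, reported in […].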

[4] = biological target: Dual specificity tyrosine-phosphorylation-regulated kinase 1B (Homo sapiens) (UniProt Q9Y463); experiment: Inhibition of wild-type human full length DYRK1B (M1 to S629 residues) expressed in bacterial expression system assessed as remaining activity at 1 uM by Kinomescan method relative to control
Dual specificity tyrosine-phosphorylation-regulated kinase 1B (Homo sapiens), sequence (Q9Y463 whole entry, looked up, the tested form may be a part): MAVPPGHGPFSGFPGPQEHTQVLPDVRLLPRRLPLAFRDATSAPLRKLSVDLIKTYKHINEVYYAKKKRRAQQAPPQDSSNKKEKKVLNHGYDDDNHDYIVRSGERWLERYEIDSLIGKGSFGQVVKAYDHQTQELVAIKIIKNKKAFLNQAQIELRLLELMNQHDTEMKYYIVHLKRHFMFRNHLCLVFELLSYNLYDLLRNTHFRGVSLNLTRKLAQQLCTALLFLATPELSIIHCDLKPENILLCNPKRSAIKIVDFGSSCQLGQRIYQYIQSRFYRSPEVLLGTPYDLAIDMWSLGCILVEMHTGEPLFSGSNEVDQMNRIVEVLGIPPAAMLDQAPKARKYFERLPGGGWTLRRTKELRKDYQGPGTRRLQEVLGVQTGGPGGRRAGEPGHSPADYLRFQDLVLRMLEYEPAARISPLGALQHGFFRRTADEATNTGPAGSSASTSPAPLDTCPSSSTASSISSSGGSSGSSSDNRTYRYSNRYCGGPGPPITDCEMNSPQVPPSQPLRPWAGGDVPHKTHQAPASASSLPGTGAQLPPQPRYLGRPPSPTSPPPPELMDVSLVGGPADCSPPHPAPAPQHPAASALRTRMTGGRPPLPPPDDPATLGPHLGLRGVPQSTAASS
Outline: (§1)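 KINOMEscan competition binding panel run with inhibitor at 1 μM; read-out is remaining kinase activity (percent of control).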

[5] = biological target: T1, Dual specificity tyrosine-phosphorylation-regulated kinase 2 (Homo sapiens) (UniProt Q92630); experiment: Inhibition of wild-type human full length DYRK2 (M1 to S528 residues) expressed in mammalian expression system assessed as remaining activity at 1 uM by Kinomescan method relative to control; outline: as §1
T1 sequence (whole entry): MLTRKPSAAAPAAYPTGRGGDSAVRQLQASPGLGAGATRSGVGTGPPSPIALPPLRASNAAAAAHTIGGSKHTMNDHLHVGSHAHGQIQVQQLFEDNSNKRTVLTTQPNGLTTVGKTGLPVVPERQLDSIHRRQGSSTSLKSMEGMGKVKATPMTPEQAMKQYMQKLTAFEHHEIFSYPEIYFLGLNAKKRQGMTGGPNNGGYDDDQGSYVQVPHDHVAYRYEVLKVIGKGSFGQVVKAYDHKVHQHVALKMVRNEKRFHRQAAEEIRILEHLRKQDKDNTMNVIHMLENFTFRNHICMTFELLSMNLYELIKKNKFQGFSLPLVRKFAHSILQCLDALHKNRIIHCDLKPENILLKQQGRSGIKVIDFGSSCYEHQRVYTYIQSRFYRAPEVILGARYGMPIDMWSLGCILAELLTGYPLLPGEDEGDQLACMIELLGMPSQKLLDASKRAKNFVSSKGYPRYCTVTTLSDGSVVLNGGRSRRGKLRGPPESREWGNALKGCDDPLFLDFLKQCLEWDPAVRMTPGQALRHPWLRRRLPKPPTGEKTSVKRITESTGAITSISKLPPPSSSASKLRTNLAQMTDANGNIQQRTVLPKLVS

[6] = biological target: T2, Dual specificity protein kinase CLK1 (Homo sapiens, UniProt P49759); experiment: Inhibition of wild-type human full length CLK1 (M1 to I484 residues) expressed in bacterial expression system assessed as remaining activity at 1 uM by Kinomescan method relative to control; outline: as §1
Target sequence in this assay (P49759 whole entry, looked up, the tested form may be a part): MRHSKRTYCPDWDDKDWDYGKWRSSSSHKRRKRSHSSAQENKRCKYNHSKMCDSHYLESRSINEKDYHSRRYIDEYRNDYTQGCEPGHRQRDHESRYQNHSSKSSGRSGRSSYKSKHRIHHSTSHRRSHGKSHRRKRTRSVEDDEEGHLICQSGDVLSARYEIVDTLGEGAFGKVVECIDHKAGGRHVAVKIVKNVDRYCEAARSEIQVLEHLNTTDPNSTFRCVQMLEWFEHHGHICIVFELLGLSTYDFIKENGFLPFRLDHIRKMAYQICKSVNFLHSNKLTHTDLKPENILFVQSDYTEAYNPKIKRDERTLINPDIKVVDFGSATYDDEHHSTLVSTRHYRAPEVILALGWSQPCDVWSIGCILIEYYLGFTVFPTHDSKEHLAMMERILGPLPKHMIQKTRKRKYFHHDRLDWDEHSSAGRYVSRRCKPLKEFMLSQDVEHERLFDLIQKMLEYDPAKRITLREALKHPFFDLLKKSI

[7] = biological target: Dual specificity protein kinase CLK2 (Homo sapiens) (UniProt P49760); experiment: Inhibition of wild-type human partial length CLK2 (D144 to R498 residues) expressed in bacterial expression system assessed as remaining activity at 1 uM by Kinomescan method relative to control; outline: as §1
Dual specificity protein kinase CLK2 (Homo sapiens), sequence (P49760 whole entry, looked up, the tested form may be a part): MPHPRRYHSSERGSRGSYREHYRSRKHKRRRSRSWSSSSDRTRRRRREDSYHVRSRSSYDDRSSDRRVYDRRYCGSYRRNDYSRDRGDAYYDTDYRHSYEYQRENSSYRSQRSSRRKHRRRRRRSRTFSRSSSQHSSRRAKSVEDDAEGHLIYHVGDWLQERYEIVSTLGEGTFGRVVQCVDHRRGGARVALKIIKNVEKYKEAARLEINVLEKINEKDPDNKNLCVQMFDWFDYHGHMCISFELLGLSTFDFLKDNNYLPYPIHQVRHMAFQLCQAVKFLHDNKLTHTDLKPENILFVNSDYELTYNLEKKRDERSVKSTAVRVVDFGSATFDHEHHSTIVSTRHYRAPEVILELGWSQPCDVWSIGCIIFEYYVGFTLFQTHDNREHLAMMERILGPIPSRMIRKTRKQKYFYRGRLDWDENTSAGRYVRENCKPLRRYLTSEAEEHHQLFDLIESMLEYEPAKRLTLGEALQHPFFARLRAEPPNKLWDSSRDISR

[8] = biological target: Cyclin-dependent kinase 2 (Homo sapiens) (UniProt P24941); experiment: Inhibition of wild-type human full length CDK2 (M1 to L298 residues) expressed in bacterial expression system assessed as remaining activity at 1 uM by Kinomescan method relative to control; outline: as §1
[9] = biological target: T3, Serine/threonine-protein kinase haspin (Homo sapiens, UniProt Q8TF76); experiment: Binding affinity to wild-type human partial length HASPIN (I452 to K798 residues) expressed in mammalian expression system measured after 1 hr by competitive binding assay
T3 sequence (Q8TF76 whole entry): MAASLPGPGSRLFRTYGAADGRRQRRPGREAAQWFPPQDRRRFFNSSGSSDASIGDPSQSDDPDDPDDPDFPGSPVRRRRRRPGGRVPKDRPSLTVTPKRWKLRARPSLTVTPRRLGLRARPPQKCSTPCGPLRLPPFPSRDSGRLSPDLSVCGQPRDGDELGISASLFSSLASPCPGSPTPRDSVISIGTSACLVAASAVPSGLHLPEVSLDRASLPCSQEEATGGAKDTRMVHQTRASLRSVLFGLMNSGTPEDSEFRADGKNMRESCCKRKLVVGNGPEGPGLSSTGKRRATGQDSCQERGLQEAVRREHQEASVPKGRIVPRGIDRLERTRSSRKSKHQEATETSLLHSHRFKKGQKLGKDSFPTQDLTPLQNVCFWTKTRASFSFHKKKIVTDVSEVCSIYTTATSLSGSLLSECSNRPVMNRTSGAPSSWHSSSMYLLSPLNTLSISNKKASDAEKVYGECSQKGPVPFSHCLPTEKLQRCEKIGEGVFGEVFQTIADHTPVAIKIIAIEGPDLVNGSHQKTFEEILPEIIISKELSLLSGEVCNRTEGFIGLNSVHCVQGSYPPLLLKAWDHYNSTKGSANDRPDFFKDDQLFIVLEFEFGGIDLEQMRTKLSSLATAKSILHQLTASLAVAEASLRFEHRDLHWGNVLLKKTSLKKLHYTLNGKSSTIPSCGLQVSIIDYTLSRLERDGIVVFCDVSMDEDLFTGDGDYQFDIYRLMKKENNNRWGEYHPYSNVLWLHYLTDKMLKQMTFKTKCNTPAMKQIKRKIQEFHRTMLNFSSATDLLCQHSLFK

[10] = biological target: Dual specificity protein kinase CLK4 (Homo sapiens, UniProt Q9HAZ1); experiment: Binding affinity to wild-type human partial length CLK4 (R135 to K481 residues) expressed in bacterial expression system measured after 1 hr by competitive binding assay
Dual specificity protein kinase CLK4, sequence (Q9HAZ1 whole entry, the tested form may be a part): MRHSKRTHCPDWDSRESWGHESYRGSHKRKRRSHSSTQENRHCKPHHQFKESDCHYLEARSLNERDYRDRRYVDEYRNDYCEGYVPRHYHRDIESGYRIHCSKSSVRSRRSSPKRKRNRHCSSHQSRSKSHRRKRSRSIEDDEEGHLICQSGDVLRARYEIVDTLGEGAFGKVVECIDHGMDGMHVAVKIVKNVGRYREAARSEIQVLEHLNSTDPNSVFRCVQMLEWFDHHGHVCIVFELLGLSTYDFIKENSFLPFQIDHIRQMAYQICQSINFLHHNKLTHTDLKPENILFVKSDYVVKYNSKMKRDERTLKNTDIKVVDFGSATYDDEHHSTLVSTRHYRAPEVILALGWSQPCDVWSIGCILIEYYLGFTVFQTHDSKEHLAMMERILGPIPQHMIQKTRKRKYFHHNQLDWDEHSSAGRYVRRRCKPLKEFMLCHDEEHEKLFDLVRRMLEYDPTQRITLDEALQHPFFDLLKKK

[11] = biological target: T2, Dual specificity protein kinase CLK1; experiment: Binding affinity to wild-type human full length CLK1 (M1 to I484 residues) expressed in bacterial expression system measured after 1 hr by competitive binding assay
Target sequence in this assay (P49759 whole entry, the tested form may be a part): as the sequence (P49759 whole entry, looked up, the tested form may be a part) above

[12] = biological target: Homeodomain-interacting protein kinase 2 (Homo sapiens, UniProt Q9H2X6); experiment: Binding affinity to wild-type human partial length HIPK2 (M153 to S564 residues) expressed in mammalian expression system measured after 1 hr by competitive binding assay
[13] = biological target: MAP kinase-interacting serine/threonine-protein kinase 2 (Homo sapiens, UniProt Q9HBH9); experiment: Binding affinity to wild-type human partial length MKNK2 (G63 to S388 residues) expressed in mammalian expression system measured after 1 hr by competitive binding assay
MAP kinase-interacting serine/threonine-protein kinase 2, sequence (Q9HBH9 whole entry, the tested form may be a part): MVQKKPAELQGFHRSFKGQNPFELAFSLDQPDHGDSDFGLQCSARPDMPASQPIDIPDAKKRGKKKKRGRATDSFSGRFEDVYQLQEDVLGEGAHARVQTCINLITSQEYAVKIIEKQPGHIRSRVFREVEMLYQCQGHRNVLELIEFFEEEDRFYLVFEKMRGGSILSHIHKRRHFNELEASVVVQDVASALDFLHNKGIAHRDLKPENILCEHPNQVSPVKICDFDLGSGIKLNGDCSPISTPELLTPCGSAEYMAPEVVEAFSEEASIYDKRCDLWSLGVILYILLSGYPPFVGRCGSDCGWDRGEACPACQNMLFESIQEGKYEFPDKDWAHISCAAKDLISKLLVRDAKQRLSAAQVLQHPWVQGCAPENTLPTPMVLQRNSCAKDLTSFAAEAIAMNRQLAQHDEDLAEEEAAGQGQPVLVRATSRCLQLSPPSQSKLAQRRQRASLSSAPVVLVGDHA

[14] = biological target: Serine/threonine-protein kinase WNK2 (Homo sapiens, UniProt Q9Y3S1); experiment: Binding affinity to wild-type human partial length WNK2 (V47 to D482 residues) expressed in mammalian expression system measured after 1 hr by competitive binding assay
Serine/threonine-protein kinase WNK2, sequence (Q9Y3S1 whole entry, the tested form may be a part): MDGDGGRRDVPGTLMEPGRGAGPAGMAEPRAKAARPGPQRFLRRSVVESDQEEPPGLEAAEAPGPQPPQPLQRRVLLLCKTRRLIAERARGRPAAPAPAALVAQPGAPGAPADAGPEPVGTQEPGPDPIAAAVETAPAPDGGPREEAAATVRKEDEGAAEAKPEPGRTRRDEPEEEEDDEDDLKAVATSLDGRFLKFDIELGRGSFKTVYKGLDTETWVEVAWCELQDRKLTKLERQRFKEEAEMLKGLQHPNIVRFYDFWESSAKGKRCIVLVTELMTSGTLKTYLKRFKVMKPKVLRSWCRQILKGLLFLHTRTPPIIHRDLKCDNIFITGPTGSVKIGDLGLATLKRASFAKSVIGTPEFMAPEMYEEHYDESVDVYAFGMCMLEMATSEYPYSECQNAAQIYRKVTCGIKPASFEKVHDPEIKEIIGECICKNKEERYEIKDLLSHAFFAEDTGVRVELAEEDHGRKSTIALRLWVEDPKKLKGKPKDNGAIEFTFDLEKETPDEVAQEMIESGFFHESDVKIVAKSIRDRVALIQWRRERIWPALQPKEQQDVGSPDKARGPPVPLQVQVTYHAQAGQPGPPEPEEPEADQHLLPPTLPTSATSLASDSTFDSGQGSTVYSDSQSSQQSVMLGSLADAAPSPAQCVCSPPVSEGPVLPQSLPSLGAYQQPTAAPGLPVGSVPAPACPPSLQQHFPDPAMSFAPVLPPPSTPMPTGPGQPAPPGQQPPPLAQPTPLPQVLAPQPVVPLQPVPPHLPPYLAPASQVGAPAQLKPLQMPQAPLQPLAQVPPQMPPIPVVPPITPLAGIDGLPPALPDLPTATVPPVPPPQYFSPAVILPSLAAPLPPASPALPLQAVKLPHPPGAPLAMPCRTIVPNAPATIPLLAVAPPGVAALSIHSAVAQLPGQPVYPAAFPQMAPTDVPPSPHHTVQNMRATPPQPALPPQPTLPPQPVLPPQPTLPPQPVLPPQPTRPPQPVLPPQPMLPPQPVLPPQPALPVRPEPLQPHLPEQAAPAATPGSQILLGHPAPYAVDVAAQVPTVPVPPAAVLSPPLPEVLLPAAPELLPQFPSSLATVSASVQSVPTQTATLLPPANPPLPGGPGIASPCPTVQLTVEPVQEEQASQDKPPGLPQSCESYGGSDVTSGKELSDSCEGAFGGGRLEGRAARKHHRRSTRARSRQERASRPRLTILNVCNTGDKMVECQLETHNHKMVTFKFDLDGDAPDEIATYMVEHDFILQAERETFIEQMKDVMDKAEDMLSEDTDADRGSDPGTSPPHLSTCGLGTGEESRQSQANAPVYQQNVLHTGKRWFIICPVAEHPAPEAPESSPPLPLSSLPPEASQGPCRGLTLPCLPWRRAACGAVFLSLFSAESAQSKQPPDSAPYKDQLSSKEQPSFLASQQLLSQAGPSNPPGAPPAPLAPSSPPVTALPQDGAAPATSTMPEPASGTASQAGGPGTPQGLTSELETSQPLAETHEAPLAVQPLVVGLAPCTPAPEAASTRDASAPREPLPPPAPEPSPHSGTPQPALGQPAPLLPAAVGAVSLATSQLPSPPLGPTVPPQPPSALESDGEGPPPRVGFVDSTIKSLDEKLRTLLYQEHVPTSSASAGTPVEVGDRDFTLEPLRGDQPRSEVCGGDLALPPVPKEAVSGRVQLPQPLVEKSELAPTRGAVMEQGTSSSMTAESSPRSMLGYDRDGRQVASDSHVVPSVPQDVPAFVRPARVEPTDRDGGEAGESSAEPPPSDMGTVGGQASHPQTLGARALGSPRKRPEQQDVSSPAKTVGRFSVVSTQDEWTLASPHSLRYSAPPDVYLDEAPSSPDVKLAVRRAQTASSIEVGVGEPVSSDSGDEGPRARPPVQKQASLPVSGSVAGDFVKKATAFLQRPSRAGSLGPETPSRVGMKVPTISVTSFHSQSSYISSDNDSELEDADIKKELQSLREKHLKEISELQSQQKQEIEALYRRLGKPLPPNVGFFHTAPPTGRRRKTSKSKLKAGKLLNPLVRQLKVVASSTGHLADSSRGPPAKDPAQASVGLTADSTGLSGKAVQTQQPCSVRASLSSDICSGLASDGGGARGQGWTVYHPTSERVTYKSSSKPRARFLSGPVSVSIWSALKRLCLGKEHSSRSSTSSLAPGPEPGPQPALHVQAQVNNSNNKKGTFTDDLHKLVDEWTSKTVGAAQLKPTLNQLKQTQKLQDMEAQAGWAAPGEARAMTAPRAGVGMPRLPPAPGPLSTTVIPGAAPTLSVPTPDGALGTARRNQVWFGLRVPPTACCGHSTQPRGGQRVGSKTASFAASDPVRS

[15] = Half life in Sprague-Dawley rat at 1 mg/kg, iv; type: ADME, organism-based; settings: in vivo
Outline: (§2)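 Single intravenous dose of 1 mg/kg given to fed Sprague–Dawley rats (n = 3); plasma and brain samples collected for pharmacokinetic parameters, with total brain:plasma ratio computed.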

[16] = Tmax in Sprague-Dawley rat at 1 mg/kg, iv; type: ADME, organism-based; settings: in vivo; outline: as §2
[17] = AUC infinity in Sprague-Dawley rat at 1 mg/kg, iv; type: ADME, organism-based; parameters: time infinity, route intravenous, dose 1 mg/kg; settings: in vivo; outline: as §2
[18] = MRT in Sprague-Dawley rat at 1 mg/kg, iv; type: ADME, organism-based; settings: in vivo; outline: as §2
[19] = Initial plasma concentration in Sprague-Dawley rat at 1 mg/kg, iv; type: ADME, organism-based; settings: in vivo; outline: as §2
[20] = Ratio of drug concentration in brain to plasma in Sprague-Dawley rat at 1 mg/kg, iv; type: ADME, organism-based; outline: as §2

microsomal CLint [1]: 242 µL/min/mg
microsomal CLint [2]: 231 µL/min/mg
solubility thermodynamic [3]: 100 µg/mL (≈ 416 µM)
Activity [4]: 2.7%
Activity [5]: 19%
Activity [6]: 7.1%
Activity [7]: 9.4%
Activity [8]: 100%
Kd [9]: 15 nM
Kd [10]: 61 nM
Kd [11]: 70 nM
Kd [12]: 1200 nM
Kd [13]: 1800 nM
Kd [14]: 10000 nM
t1/2 [15]: 12 min
Tmax [16]: 1.8 min
AUC [17]: 276.4 ng·h/mL
MRT [18]: 12 min
C0 [19]: 1331.5 ng/mL
BPR [20]: > 0.35
Structure (SMILES): CN(C)c1nccc(-c2cnn3ncccc23)n1
